In ChEMBL document CHEMBL1125209, “Boc-CCK-4 derivatives containing side-chain ureas as potent and selective CCK-a receptor agonists” (J Med Chem, 1991):
*1 amine or outer side, *2 acyl side, *3 side chain or, on linkers, in order; H or OH if unused. Where a SMILES comes first, the peptide text is derived from it. Side-chain parts run from the residue outwards. [ ]: non-standard residue; d: D form. The star is where a group is joined. hCit = NC(=O)NCCCC[C@H](N)C(=O)O; NH(2-Me-phenyl) = Cc1ccccc1N*; X3 = O=[N+]([O-])c1ccccc1N*; hLys = NCCCCC[C@H](N)C(=O)O; X9 = FC(F)(F)c1cccc(N*)c1; Orn = NCCC[C@H](N)C(=O)O; βNA = c1ccc2cc(N*)ccc2c1; X8 = Clc1ccc(N*)c(Cl)c1; Boc = CC(C)(C)OC(=O)*; NHcHex = C1CCC(N*)CC1; X1 = Clc1cccc(Cl)c1N*; CO = O=C([*:1])[*:2]; X2 = CC(C)c1ccccc1N*; NHtBu = CC(C)(C)N*; X10 = Brc1ccccc1N*; X5 = Cc1cccc(N*)c1; X6 = COc1ccccc1N*

What was measured:
[1] = species: Cavia porcellus; assay: The compound was tested for effective concentration for amylase release in guinea pig pancreatic Acini; type: functional
Procedure, shortened: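 Amylase release from guinea pig pancreatic acini. […] Each determination was run in duplicate with <5% sample variability. Means ±SE are given where there were three or more determinations.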

[2] = species: Cavia porcellus; assay: Effective concentration for hydrolysis of phosphoinositide in guinea pig pancreatic Acini; type: functional
Procedure, shortened: (§1)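 Guinea pig pancreatic acini, phosphoinositide hydrolysis. […] Efficacy is expressed as % of the maximal response elicited by CCK-8. Each determination was run in duplicate with <5% sample variability. Means ±SE are given for three or more determinations.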

[3] = species: Cavia porcellus; assay: Percentage response in phosphoinositide hydrolysis relative to maximal response elicited by CCK-8 in guinea pig pancreatic acini; type: functional; procedure, shortened: as §1
[4] = molecular target: T1, Cholecystokinin receptor type A (Cavia porcellus, UniProt Q63931); assay: Binding affinity for Cholecystokinin type A receptor in guinea pig pancreas by using [125I]BH-CCK-8 as radioligand
T1 sequence (Q63931 whole entry): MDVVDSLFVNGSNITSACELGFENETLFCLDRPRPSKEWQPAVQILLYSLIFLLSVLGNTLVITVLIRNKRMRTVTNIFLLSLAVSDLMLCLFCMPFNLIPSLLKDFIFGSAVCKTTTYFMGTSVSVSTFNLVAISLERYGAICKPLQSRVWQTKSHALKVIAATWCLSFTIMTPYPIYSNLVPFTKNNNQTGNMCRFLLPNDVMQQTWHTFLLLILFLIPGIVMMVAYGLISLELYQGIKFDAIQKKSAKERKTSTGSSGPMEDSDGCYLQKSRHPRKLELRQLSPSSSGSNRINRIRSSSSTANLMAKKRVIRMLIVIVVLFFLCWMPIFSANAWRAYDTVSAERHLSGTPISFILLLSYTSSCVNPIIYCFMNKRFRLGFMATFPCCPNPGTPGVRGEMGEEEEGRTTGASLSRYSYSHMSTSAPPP

[5] = Selectivity ratio of IC50 measured in guinea pig cortex to that of IC50 for guinea pig pancreas; conditions: Cavia porcellus
[6] = molecular target: T1, Cholecystokinin receptor type A; assay: Binding affinity towards cholecystokinin type A receptor in guinea pig pancreas by using [125I]BH-CCK-8 as radioligand; type: tissue-based
Procedure, shortened: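 Radioligand displacement of [125I]Bolton-Hunter CCK-8, guinea pig pancreas (CCK-A) or cortex (CCK-B) membranes. […] Each determination was run in duplicate with <5% sample variability. Means ±SE are given where there were three or more determinations.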

Row | Structure (SMILES) | EC50 [1] | EC50 [2] | Max response [3] | IC50 [4] | Selectivity [5] | IC50 [6]
1 | CC(C)(C)OC(=O)N[C@@H](Cc1c[nH]c2ccccc12)C(=O)N[C@@H](CCCCNC(=O)NC1CCCCC1)C(=O)N[C@@H](CC(=O)O)C(=O)N[C@@H](Cc1ccccc1)C(N)=O (Boc-WK([CO-NHcHex])DF-NH2) | 4.2 nM | 55 nM | 97% | – | – | –
2 | CC(C)(C)NC(=O)NCCCC[C@H](NC(=O)[C@H](Cc1c[nH]c2ccccc12)NC(=O)OC(C)(C)C)C(=O)N[C@@H](CC(=O)O)C(=O)N[C@@H](Cc1ccccc1)C(N)=O (Boc-WK([CO-NHtBu])DF-NH2) | 42 nM | 330 nM | 73% | 170 nM | 33 | –
3 | CC(C)(C)OC(=O)N[C@@H](Cc1c[nH]c2ccccc12)C(=O)N[C@@H](CCCCNC(=O)Nc1c(Cl)cccc1Cl)C(=O)N[C@@H](CC(=O)O)C(=O)N[C@@H](Cc1ccccc1)C(N)=O (Boc-WK([CO-X1])DF-NH2) | 44 nM | 310 nM | 66% | 160 nM | 44 | –
4 | CC(C)c1ccccc1NC(=O)NCCCC[C@H](NC(=O)[C@H](Cc1c[nH]c2ccccc12)NC(=O)OC(C)(C)C)C(=O)N[C@@H](CC(=O)O)C(=O)N[C@@H](Cc1ccccc1)C(N)=O (Boc-WK([CO-X2])DF-NH2) | 4.4 nM | – | 85% | 23 nM | 250 | –
5 | CC(C)(C)OC(=O)N[C@@H](Cc1c[nH]c2ccccc12)C(=O)N[C@@H](CCCCNC(=O)Nc1ccccc1[N+](=O)[O-])C(=O)N[C@@H](CC(=O)O)C(=O)N[C@@H](Cc1ccccc1)C(N)=O (Boc-WK([CO-X3])DF-NH2) | 1.9 nM | 21 nM | 100% | 22 nM | – | –
6 | Cc1cccc(NC(=O)NCCCC[C@H](NC(=O)[C@H](Cc2c[nH]c3ccccc23)NC(=O)OC(C)(C)C)C(=O)N[C@@H](CC(=O)O)C(=O)N[C@@H](Cc2ccccc2)C(N)=O)c1 (Boc-WK([CO-X5])DF-NH2) | – | 51 nM | 95% | – | – | –
7 | COc1ccccc1NC(=O)NCCCC[C@H](NC(=O)[C@H](Cc1c[nH]c2ccccc12)NC(=O)OC(C)(C)C)C(=O)N[C@@H](CC(=O)O)C(=O)N[C@@H](Cc1ccccc1)C(N)=O (Boc-WK([CO-X6])DF-NH2) | – | 8.4 nM | 100% | – | – | –
8 | CC(C)(C)OC(=O)N[C@@H](Cc1c[nH]c2ccccc12)C(=O)N[C@@H](CCCCNC(=O)Nc1ccc(Cl)cc1Cl)C(=O)N[C@@H](CC(=O)O)C(=O)N[C@@H](Cc1ccccc1)C(N)=O (Boc-WK([CO-X8])DF-NH2) | – | – | – | – | – | 8.5 nM
9 | CC(C)(C)OC(=O)N[C@@H](Cc1c[nH]c2ccccc12)C(=O)N[C@@H](CCCCNC(=O)Nc1cccc(C(F)(F)F)c1)C(=O)N[C@@H](CC(=O)O)C(=O)N[C@@H](Cc1ccccc1)C(N)=O (Boc-WK([CO-X9])DF-NH2) | – | – | – | 59 nM | – | –
10 | CC(C)(C)OC(=O)N[C@@H](Cc1c[nH]c2ccccc12)C(=O)N[C@@H](CCCCNC(=O)Nc1ccccc1Br)C(=O)N[C@@H](CC(=O)O)C(=O)N[C@@H](Cc1ccccc1)C(N)=O (Boc-WK([CO-X10])DF-NH2) | – | – | – | 3.6 nM | – | –
11 | CC(C)(C)OC(=O)N[C@@H](Cc1c[nH]c2ccccc12)C(=O)N[C@@H](CCCCNC(=O)Nc1ccc2ccccc2c1)C(=O)N[C@@H](CC(=O)O)C(=O)N[C@@H](Cc1ccccc1)C(N)=O (Boc-WK([CO-βNA])DF-NH2) | 7 nM | 140 nM | 79% | – | 200 | –
12 | Cc1ccccc1NC(=O)NCCC[C@H](NC(=O)[C@H](Cc1c[nH]c2ccccc12)NC(=O)OC(C)(C)C)C(=O)N[C@@H](CC(=O)O)C(=O)N[C@@H](Cc1ccccc1)C(N)=O (Boc-W[Orn]([CO-NH(2-Me-phenyl)])DF-NH2) | 420 nM | – | 36% | 650 nM | 23 | –
13 | CC(C)(C)OC(=O)N[C@@H](Cc1c[nH]c2ccccc12)C(=O)N[C@@H](CCCCNC(N)=O)C(=O)N[C@@H](CC(=O)O)C(=O)N[C@@H](Cc1ccccc1)C(N)=O (Boc-W[hCit]DF-NH2) | – | – | – | 12000 nM | 0.083 | –
14 | Cc1ccccc1NC(=O)NCCCCC[C@H](NC(=O)[C@H](Cc1c[nH]c2ccccc12)NC(=O)OC(C)(C)C)C(=O)N[C@@H](CC(=O)O)C(=O)N[C@@H](Cc1ccccc1)C(N)=O (Boc-W[hLys]([CO-NH(2-Me-phenyl)])DF-NH2) | 12 nM | – | 83% | 93 nM | – | –
15 | CSCC[C@H](NC(=O)[C@H](Cc1ccc(OS(=O)(=O)O)cc1)NC(=O)[C@@H](N)CC(=O)O)C(=O)NCC(=O)N[C@@H](Cc1c[nH]c2ccccc12)C(=O)N[C@@H](CCSC)C(=O)N[C@@H](CC(=O)O)C(=O)N[C@@H](Cc1ccccc1)C(N)=O [SINCALIDE] | 0.47 nM | 1.2 nM | – | – | – | –
